Results reported in ChEMBL document CHEMBL4118253, “Expedient synthesis and biological evaluation of alkenyl acyclic nucleoside phosphonate prodrugs” (Bioorg Med Chem, 2018).

Columns and labels:
[1] = tested on: Human alphaherpesvirus 1; assay: Antiviral activity against Herpes simplex virus 1 KOS infected in HEL cells assessed as inhibition of virus-induced cytopathicity; type: functional, organism-based; settings: Human alphaherpesvirus 1, KOS
[2] = tested on: Human alphaherpesvirus 2; assay: Antiviral activity against Herpes simplex virus 2 G infected in HEL cells assessed as inhibition of virus-induced cytopathicity; type: functional, organism-based; settings: Human alphaherpesvirus 2, strain G
[3] = tested on: Human alphaherpesvirus 1; assay: Antiviral activity against acyclovir-resistant thymidine kinase deficient Herpes simplex virus 1 KOS infected in HEL cells assessed as inhibition of virus-induced cytopathicity; type: functional, organism-based; settings: Human alphaherpesvirus 1, KOS
[4] = tested on: Vaccinia virus; assay: Antiviral activity against Vaccinia virus infected in HEL cells assessed as inhibition of virus-induced cytopathicity; type: functional, organism-based; settings: Orthopoxvirus vaccinia
[5] = tested on: Human adenovirus 2; assay: Antiviral activity against Adenovirus 2 infected in HEL cells assessed as inhibition of virus-induced cytopathicity; type: functional, organism-based; settings: Human mastadenovirus C
[6] = tested on: Human coronavirus 229E; assay: Antiviral activity against Human coronavirus 229E infected in HEL cells assessed as inhibition of virus-induced cytopathicity; type: functional, organism-based
[7] = tested on: Human respirovirus 3; assay: Antiviral activity against Parainfluenza virus 3 infected in human HeLa cells assessed as inhibition of virus-induced cytopathicity; type: functional, organism-based; settings: Human respirovirus 3, HeLa
[8] = tested on: Mammalian orthoreovirus 1; assay: Antiviral activity against Reovirus-1 infected in human HeLa cells assessed as inhibition of virus-induced cytopathicity; type: functional, organism-based; settings: Mammalian orthoreovirus 1, HeLa
[9] = tested on: Vesicular stomatitis virus; assay: Antiviral activity against Vesicular stomatitis virus infected in human HeLa cells assessed as inhibition of virus-induced cytopathicity; type: functional, organism-based
[10] = tested on: Respiratory syncytial virus; assay: Antiviral activity against Respiratory syncytial virus infected in human HeLa cells assessed as inhibition of virus-induced cytopathicity; type: functional, organism-based
[11] = tested on: Influenza A virus; assay: Antiviral activity against Influenza A virus H1N1 infected in MDCK cells assessed as inhibition of virus-induced cytopathicity by MTS assay; type: functional, organism-based
[12] = tested on: Influenza A virus H3N2; assay: Antiviral activity against Influenza A virus H3N2 infected in MDCK cells assessed as inhibition of virus-induced cytopathicity by MTS assay; type: functional, organism-based
[13] = tested on: Influenza B virus; assay: Antiviral activity against Influenza B virus infected in MDCK cells assessed as inhibition of virus-induced cytopathicity by MTS assay; type: functional, organism-based
[14] = tested on: Human alphaherpesvirus 3; assay: Antiviral activity against thymidine kinase expressing Varicella-Zoster virus infected in HEL cells assessed as reduction in virus plaque formation; type: functional, organism-based; settings: Human alphaherpesvirus 3, HEL
[15] = tested on: Human alphaherpesvirus 3; assay: Antiviral activity against thymidine kinase deficient Varicella-Zoster virus infected in HEL cells assessed as reduction in virus plaque formation; type: functional, organism-based; settings: Human alphaherpesvirus 3, HEL
[16] = tested on: Human betaherpesvirus 5; assay: Antiviral activity against Human cytomegalovirus AD169 infected in HEL cells assessed as inhibition of virus-induced cytopathicity; type: functional, organism-based; settings: Human betaherpesvirus 5, AD169, HEL
[17] = tested on: Human betaherpesvirus 5; assay: Antiviral activity against Human cytomegalovirus Davis infected in HEL cells assessed as inhibition of virus-induced cytopathicity; type: functional, organism-based; settings: Human betaherpesvirus 5, Davis
[18] = Cytotoxicity against HEL cells assessed as alteration of cell morphology by microscopic analysis; type: cell-based; settings: human
In short: (§1)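 The value is the minimal cytotoxic concentration (MCC), the lowest concentration that causes a microscopically visible change in cell morphology. It was read in the same HEL or Vero cell cultures used for the antiviral tests.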

[19] = tested on: Sindbis virus; assay: Antiviral activity against Sindbis Virus infected in African green monkey Vero cells assessed as inhibition of virus-induced cytopathicity; type: functional, organism-based
[20] = tested on: Coxsackievirus B4; assay: Antiviral activity against Coxsackie virus B4 infected in African green monkey Vero cells assessed as inhibition of virus-induced cytopathicity; type: functional, organism-based; settings: Enterovirus B
[21] = tested on: Punta Toro virus; assay: Antiviral activity against Punta Toro virus infected in African green monkey Vero cells assessed as inhibition of virus-induced cytopathicity; type: functional, organism-based
[22] = tested on: Yellow fever virus; assay: Antiviral activity against Yellow fever virus infected in African green monkey Vero cells assessed as inhibition of virus-induced cytopathicity; type: functional, organism-based
[23] = Cytotoxicity against African green monkey Vero cells assessed as alteration of cell morphology by microscopic analysis; type: cell-based; settings: chlorocebus sabaeus; in short: as §1
[24] = Cytotoxicity against human HeLa cells assessed as alteration of cell morphology by microscopic analysis; type: cell-based
[25] = Cytotoxicity against MDCK cells assessed as alteration of cell morphology by microscopic analysis; type: cell-based, Canis lupus familiaris; settings: dog
[26] = tested on: Influenza A virus; assay: Antiviral activity against Influenza A virus H1N1 infected in MDCK cells assessed as inhibition of virus-induced visual cytopathicity; type: functional, organism-based
[27] = tested on: Influenza A virus H3N2; assay: Antiviral activity against Influenza A virus H3N2 infected in MDCK cells assessed as inhibition of virus-induced visual cytopathicity; type: functional, organism-based
[28] = tested on: Influenza B virus; assay: Antiviral activity against Influenza B virus infected in MDCK cells assessed as inhibition of virus-induced visual cytopathicity; type: functional, organism-based

Row | SMILES | EC50 [1] [µM] | EC50 [2] [µM] | EC50 [3] [µM] | EC50 [4] [µM] | EC50 [5] [µM] | EC50 [6] [µM] | EC50 [7] [µM] | EC50 [8] [µM] | EC50 [9] [µM] | EC50 [10] [µM] | EC50 [11] [µM] | EC50 [12] [µM] | EC50 [13] [µM] | EC50 [14] [µM] | EC50 [15] [µM] | EC50 [16] [µM] | EC50 [17] [µM] | MCC [18] [µM] | EC50 [19] [µM] | EC50 [20] [µM] | other results
1 | C/C(=C\CP(=O)(N[C@@H](C)C(=O)OCc1ccccc1)Oc1ccccc1)Cn1ccc(=O)[nH]c1=O (some centres not stated) | > 100 | > 100 | > 100 | > 100 | > 100 | > 100 | > 100 | > 100 | > 100 | > 100 | > 100 | > 100 | > 100 | > 100 | > 100 | > 100 | > 100 | > 100 | > 100 | > 100 | EC50 [21]: > 100 µM; EC50 [22]: > 100 µM; MCC [23]: > 100 µM; MCC [24]: > 100 µM; MCC [25]: > 100 µM; EC50 [26]: > 100 µM; EC50 [27]: > 100 µM; EC50 [28]: > 100 µM
2 | C/C(=C\CP(=O)(N[C@@H](C)C(=O)OC(C)C)Oc1cccc2ccccc12)Cn1ccc(=O)[nH]c1=O (some centres not stated) | > 100 | > 100 | > 100 | > 100 | > 100 | > 100 | > 100 | > 100 | > 100 | > 100 | > 100 | > 100 | > 100 | 20 | > 100 | > 100 | > 100 | > 100 | > 100 | > 100 | EC50 [21]: > 100 µM; EC50 [22]: > 100 µM; MCC [23]: > 100 µM; MCC [24]: > 100 µM; MCC [25]: > 100 µM; EC50 [26]: > 100 µM; EC50 [27]: > 100 µM; EC50 [28]: > 100 µM
3 | C/C(=C/CP(=O)(N[C@@H](C)C(=O)OC(C)C)Oc1cccc2ccccc12)Cn1cc(C)c(=O)[nH]c1=O (some centres not stated) | > 100 | > 100 | > 100 | > 100 | > 100 | > 100 | > 100 | > 100 | > 100 | > 100 | > 100 | > 100 | > 100 | 39.9 | 41.6 | > 20 | 44.7 | 100 | > 100 | > 100 | EC50 [21]: > 100 µM; EC50 [22]: > 100 µM; MCC [23]: ≥ 20 µM; MCC [24]: ≥ 20 µM; MCC [25]: 100 µM; EC50 [26]: > 100 µM; EC50 [27]: > 100 µM; EC50 [28]: > 100 µM
4 | C/C(=C/CP(=O)(N[C@@H](C)C(=O)OC(C)C)Oc1cccc2c1CCCC2)Cn1ccc(=O)[nH]c1=O (some centres not stated) | > 100 | > 100 | > 100 | > 100 | > 100 | > 100 | > 100 | > 100 | > 100 | > 100 | 100 | > 100 | > 100 | 58.5 | 100 | > 20 | 54.7 | 100 | > 100 | > 100 | EC50 [21]: > 100 µM; EC50 [22]: > 100 µM; MCC [23]: > 100 µM; MCC [24]: > 100 µM; MCC [25]: 100 µM; EC50 [26]: > 100 µM; EC50 [27]: > 100 µM; EC50 [28]: > 100 µM
